Experimental data as given in PubChem BioAssay AID602154 (Broad Institute, 2011).
Active and inactive are the calls of the source.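 Rule for the calls: active = compounds reducing DiI-HDL uptake fluorescence after washout, with fitted AC50 at most twice the top tested dose; inconclusive = flat partial inhibition of 30 to 70% or a poor fit; inactive = the rest.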

Biological target: Scavenger receptor class B member 1 (Mus musculus) (UniProt Q61009)
Test: DiI-HDL uptake after washout and recovery – ldlA[mSR-BI] CHO cells, fluorescence, mechanism study for SR-BI HDL uptake inhibitor project, late-stage follow-up (AID 602154)
Outline: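 Material: ldlA[mSR-BI] CHO cells, LDL-receptor-deficient, overexpressing mouse SR-BI; reagent: 10 µg/mL DiI-HDL; incubation: compound 2 h at 37 °C, 4 h washout, 3 h HDL uptake; signal: DiI fluorescence, 550/595 nm, bottom read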

Chain of Scavenger receptor class B member 1 (Mus musculus) (Q61009 whole entry, looked up): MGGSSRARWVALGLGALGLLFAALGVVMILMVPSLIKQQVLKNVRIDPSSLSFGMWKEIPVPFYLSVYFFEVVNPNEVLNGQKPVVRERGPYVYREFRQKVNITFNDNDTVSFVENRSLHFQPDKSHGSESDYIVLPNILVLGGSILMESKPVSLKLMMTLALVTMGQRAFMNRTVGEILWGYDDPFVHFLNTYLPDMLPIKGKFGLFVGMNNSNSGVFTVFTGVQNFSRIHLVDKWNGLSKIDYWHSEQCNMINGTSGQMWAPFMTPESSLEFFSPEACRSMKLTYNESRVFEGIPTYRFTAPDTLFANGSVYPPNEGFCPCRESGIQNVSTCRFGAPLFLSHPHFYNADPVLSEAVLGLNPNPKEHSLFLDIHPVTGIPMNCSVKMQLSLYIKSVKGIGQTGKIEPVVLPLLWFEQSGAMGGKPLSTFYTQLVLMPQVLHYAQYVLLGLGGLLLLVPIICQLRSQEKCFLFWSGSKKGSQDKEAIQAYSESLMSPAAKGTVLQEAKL

| AC50 | SMILES |
| --- | --- |
| > 70000 nM (inactive) | C[C@H](C(=O)NC1CCCC1)N(C(=O)Cn1nnc(-c2ccc3c(c2)OCO3)n1)C1CCCCC1 |
| 0.598 nM | CCCCCCC1CCC/C1=N\NC(N)=S (stereo not drawn) |
| 860 nM | COCC(=O)N1CCc2cc(-c3csc(NC(=O)c4cc(OC)cc(OC)c4)n3)ccc21 |
